These results are taken from ChEMBL document CHEMBL4011623, “Development of 1-((1,4-trans)-4-Aryloxycyclohexyl)-3-arylurea Activators of Heme-Regulated Inhibitor as Selective Activators of the Eukaryotic Initiation Factor 2 Alpha (eIF2α) Phosphorylation Arm of the Integrated Endoplasmic Reticulum Stress Response” (J Med Chem, 2017).

The source made the active and inactive calls. The rule behind the calls is not given here.

For data set [1], the target named is Eukaryotic translation initiation factor 2-alpha kinase 1 (Homo sapiens) (UniProt Q9BQI3). Put plainly: Activation of HRI in human CRL2813 cells assessed as induction of CHOP mRNA level at 5 uM by real-time PCR relative to 18S RNA. It is filed as cell-based. In a few lines: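 Fold induction of CHOP mRNA in cells treated at 5 μM, normalized to 18S RNA and expressed relative to DMSO (set to 1). Triplicate samples, three independent experiments, mean ± SEM.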
Background: Quantitative PCR measures a nucleic acid by following its amplification.

Data set [2] concerns the target Eukaryotic translation initiation factor 2-alpha kinase 1 (Mus musculus) (UniProt Q9Z2R9). The data set is described as follows: Activation of HRI in mouse KLN cells transfected with 5'UTR of ATF-4 mRNA fused firefly luciferase mRNA and 5'UTR lacking uORF fused renila luciferase mRNA assessed as increase in eIF2alpha phosphorylation by measuring ratio of firefly luciferase to renila luciferase at 5 uM after 16 hrs. The class given is cell-based.

The target in data set [3] is Eukaryotic translation initiation factor 2-alpha kinase 1 (Homo sapiens) (UniProt Q9BQI3). Put plainly: Activation of HRI in human CRL2813 cells assessed as increase in CHOP protein expression at 5 uM after 8 hrs by Western blot analysis. The class given is cell-based. In a few lines: (§1)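 CRL-2813 cells at 70% confluence in serum-containing, antibiotic-free medium; treated at 5 μM for 8 h. Lysed in M-PER on ice for 30 min, equal protein by BCA, SDS-PAGE and immunoblot for CHOP, cyclin D1 and β-actin. Blots representative of three independent experiments.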
On the technique in general: Immunoblotting shows a protein as a band on a membrane.

The nature of data set [4]: Effect on beta actin protein expression in human CRL2813 cells at 5 uM after 8 hrs by Western blot analysis. To be noted: crl2813, 8 h. The class given is ADME, cell-based. In a few lines: as §1
Data set [5] deals with Eukaryotic translation initiation factor 2-alpha kinase 1 (Mus musculus) (UniProt Q9Z2R9). The data set is described as follows: Activation of HRI in mouse KLN cells transfected with 5'UTR of ATF-4 mRNA fused firefly luciferase mRNA and 5'UTR lacking uORF fused renila luciferase mRNA assessed as increase in eIF2alpha phosphorylation by measuring ratio of firefly luciferase to renila luciferase at 1.25 uM after 16 hrs. The class given is cell-based.

A short description of data set [6]: Antiproliferative activity against human CRL2813 cells after 5 days by sulforhodamine B assay. It is filed as functional, cell-based. The note with it: CRL2813, 120 h. Put shortly:
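CRL-2813 melanoma cells grown 5 days with 0.5–20 μM compound, then fixed in cold 10% TCA and stained with sulforhodamine B. Bound dye measured. Growth % = 100×(T−T0)/(C−T0), with T0 at time zero. IC50 is the concentration giving 50% growth inhibition.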
For orientation: The SRB assay estimates cell density from bound dye.

For data set [7], the target named is Eukaryotic translation initiation factor 2-alpha kinase 1 (Homo sapiens) (UniProt Q9BQI3). Put plainly: Activation of HRI in human CRL2813cells assessed as decrease in cyclin D1 protein expression at 5 uM after 8 hrs by Western blot analysis. Put shortly: as §1
Data set [8] shares this target. Put plainly: Activation of HRI in human CRL2813 cells assessed as increase in eIF2alpha phosphorylation at 5 uM after 2 hrs by Western blot analysis. It is filed as cell-based. In a few lines:
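Adherent CRL-2813 melanoma cells exposed to 5 μM for 2 h. Lysates immunoblotted with anti-phosphoserine-51 eIF2α and anti-total eIF2α antibodies after BCA normalization and SDS-PAGE. Gels representative of three independent experiments.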

Data set [9] concerns the target Eukaryotic translation initiation factor 2-alpha kinase 1 (Mus musculus) (UniProt Q9Z2R9). Put plainly: Activation of HRI in mouse KLN cells transfected with 5'UTR of ATF-4 mRNA fused firefly luciferase mRNA and 5'UTR lacking uORF fused renila luciferase mRNA assessed as increase in eIF2alpha phosphorylation by measuring ratio of firefly luciferase to renila luciferase after 16 hrs. It is filed as cell-based.

Eukaryotic translation initiation factor 2-alpha kinase 1 (Mus musculus), sequence (Q9Z2R9 whole entry, the tested form may be a part): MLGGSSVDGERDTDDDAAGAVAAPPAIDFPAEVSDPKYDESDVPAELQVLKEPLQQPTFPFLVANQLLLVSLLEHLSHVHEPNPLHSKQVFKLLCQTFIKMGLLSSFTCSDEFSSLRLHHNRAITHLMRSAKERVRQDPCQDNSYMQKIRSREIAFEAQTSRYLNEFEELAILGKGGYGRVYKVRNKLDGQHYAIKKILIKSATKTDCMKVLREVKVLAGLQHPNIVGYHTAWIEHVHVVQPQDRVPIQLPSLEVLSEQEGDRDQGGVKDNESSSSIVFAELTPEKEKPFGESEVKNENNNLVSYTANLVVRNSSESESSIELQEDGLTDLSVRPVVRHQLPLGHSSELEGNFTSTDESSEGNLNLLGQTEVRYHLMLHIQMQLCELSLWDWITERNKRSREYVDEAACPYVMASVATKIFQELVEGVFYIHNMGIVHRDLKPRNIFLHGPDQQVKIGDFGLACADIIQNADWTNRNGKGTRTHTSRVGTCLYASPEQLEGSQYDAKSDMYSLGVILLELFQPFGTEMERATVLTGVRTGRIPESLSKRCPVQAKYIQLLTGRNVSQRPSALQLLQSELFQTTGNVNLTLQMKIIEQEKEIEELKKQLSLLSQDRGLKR
Eukaryotic translation initiation factor 2-alpha kinase 1 (Homo sapiens), sequence (Q9BQI3 whole entry): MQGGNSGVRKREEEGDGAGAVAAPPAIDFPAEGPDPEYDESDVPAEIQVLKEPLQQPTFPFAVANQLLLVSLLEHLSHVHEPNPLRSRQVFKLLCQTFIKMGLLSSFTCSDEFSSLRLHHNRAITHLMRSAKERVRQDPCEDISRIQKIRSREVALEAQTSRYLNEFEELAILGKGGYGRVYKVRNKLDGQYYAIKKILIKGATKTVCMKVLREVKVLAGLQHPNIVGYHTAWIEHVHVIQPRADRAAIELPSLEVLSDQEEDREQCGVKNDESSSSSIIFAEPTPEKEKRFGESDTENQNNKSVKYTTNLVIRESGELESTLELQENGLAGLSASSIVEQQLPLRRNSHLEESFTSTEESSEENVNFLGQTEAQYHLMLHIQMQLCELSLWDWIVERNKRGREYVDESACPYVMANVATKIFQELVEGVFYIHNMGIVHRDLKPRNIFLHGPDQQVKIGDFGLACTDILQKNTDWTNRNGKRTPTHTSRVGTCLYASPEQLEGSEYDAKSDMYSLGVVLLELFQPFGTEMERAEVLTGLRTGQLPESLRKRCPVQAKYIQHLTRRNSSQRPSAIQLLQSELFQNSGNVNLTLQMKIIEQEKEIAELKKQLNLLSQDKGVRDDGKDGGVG

As usually defined, the IC50 is the point on the concentration scale where inhibition reaches its midpoint. Low values mean greater potency in that assay, high ones weaker potency in that assay. For the molecule `N#Cc1ccc(NC(=O)N[C@H]2CC[C@H](Oc3ccc(C(F)(F)F)cc3)CC2)cc1`, the fold change (FC) in data set [1] came to 12.8. Moreover, the figures for the Ratio in [2] and in [5] were 11.6 and 3.38, respectively. Also, the outcome in data set [3], in data set [7] and in data set [8] was Active. Further, the Activity result in data set [4] is “Non-Toxic”; in [9], “Dose-dependent effect”. This molecule registered an IC50 in data set [6] of 0.49 µM.

For the molecule `NC(=O)c1cc(O[C@H]2CC[C@H](NC(=O)Nc3cccc(C(F)(F)F)c3)CC2)ccc1C(F)(F)F`, the Ratio in data set [2] is 1.12; in data set [5] it was 0.79. The molecule further gave an IC50 in [6] of 3.36 µM. The Activity entry in data set [9] is “Dose-dependent effect”.

In the case of `N#Cc1ccc(O[C@H]2CC[C@H](NC(=O)Nc3cccc(C#N)c3)CC2)cc1`, the Ratio came to 1.15 in [2] and 1.01 in data set [5]. In data set [6], this molecule yielded a half-maximal inhibitory concentration (IC50) of 8.2 µM. In addition, the Activity result in data set [9] is “Dose-dependent effect”.

As to `NC(=O)c1cc(C(F)(F)F)ccc1O[C@H]1CC[C@H](NC(=O)Nc2cccc(C(F)(F)F)c2)CC1`, the figures for the Ratio in [2] and in data set [5] were 1.49 and 0.91, respectively. In data set [6], the IC50 came to 2.76 µM. Besides, in [9], the Activity entry was “Dose-dependent effect”.

Consider `O=C(Nc1cc(C(F)(F)F)cc(C(F)(F)F)c1)N[C@H]1CC[C@H](Oc2ccc(C(F)(F)F)cc2)CC1`, for which the fold change (FC) in data set [1] came to 14.5. The figures for the Ratio in [2] and in data set [5] were 30.7 and 8.58, respectively. Further, the outcome in data set [3], in data set [7] and in data set [8] was Active. The Activity result is “Non-Toxic” in data set [4] and “Dose-dependent effect” in data set [9]. In addition, the IC50 in [6] was 0.45 µM.

On to `N#Cc1ccc(NC(=O)N[C@H]2CC[C@H](Oc3ccc(C(F)(F)F)cc3)CC2)cc1C#N`, for which the fold change (FC) in data set [1] came out at 6.21. Moreover, the Ratio in [2] was determined as 7.75; in data set [5] it was 5.54. The result in [3], in data set [7] and in data set [8] was Active. Also, the Activity result was “Non-Toxic” in data set [4] and “Dose-dependent effect” in data set [9]. For the same molecule, 2.01 µM corresponded to half-maximal inhibition in data set [6] (IC50).

In the case of `CC(=O)Nc1cc(C(F)(F)F)ccc1O[C@H]1CC[C@H](NC(=O)Nc2cccc(C(F)(F)F)c2)CC1`, the Ratio in [2] turned out to be 3.9; in data set [5] it was 0.84. Besides, in data set [6], the midpoint of inhibition, the IC50, lay at 1.46 µM. Besides, the Activity entry in data set [9] is “Dose-dependent effect”.

With `O=C(Nc1cccc(C(F)(F)F)c1)N[C@H]1CC[C@H](Oc2ccc(C(F)(F)F)cc2[N+](=O)[O-])CC1`, the Ratio was determined as 3.28 in [2] and 0.96 in data set [5]. The same molecule yielded an IC50 in [6] of 5.51 µM. In data set [9], the Activity result was “Dose-dependent effect”.

For the molecule `O=C(Nc1ccc(Oc2ccc(C(F)(F)F)cc2)cc1)Nc1cccc(OC(F)(F)F)c1`, the figures for the Ratio in data set [2] and in data set [5] were 6.73 and 2.37, respectively. In data set [6], this molecule yielded an IC50 of 0.5 µM. For the same molecule, the Activity result in data set [9] was “Dose-dependent effect”.

In the case of `CC(=O)Nc1cc(C(F)(F)F)ccc1O[C@H]1CC[C@H](NC(=O)Nc2cccc(OC(F)(F)F)c2)CC1`, the Ratio in data set [2] was determined as 4.31; in data set [5] it was 0.85. The molecule also returned an IC50 in [6] of 1.5 µM. The Activity entry in data set [9] was “Dose-dependent effect”.

Turning to `O=C(Nc1ccc(Oc2ccc(C(F)(F)F)cc2)cc1)Nc1cccc(C(F)(F)F)c1`, the Ratio in data set [2] is 8.99; in data set [5] it was 3.31. In addition, in [6], half-maximal inhibition (IC50) was put at 0.44 µM. In [9], the Activity entry is “Dose-dependent effect”.

As to `O=C(Nc1cccc(C(F)(F)F)c1)N[C@H]1CC[C@H](Oc2ccc(OC(F)(F)F)cc2)CC1`, the results for the Ratio in data set [2] and in data set [5] were 10.1 and 3.37, respectively. In [6], this molecule showed an IC50 of 0.82 µM.

Regarding `O=C(Nc1cccc(C(F)(F)F)c1)N[C@H]1CC[C@H](Oc2ccc(C(F)(F)F)cn2)CC1`, the Ratio was 6.11 in data set [2] and 1.02 in data set [5]. The IC50 in [6] stood at 1.57 µM. Moreover, in data set [9], the Activity result is “Dose-dependent effect”.

On to `N#Cc1ccc(NC(=O)N[C@H]2CC[C@H](Oc3ccc(C#N)cc3)CC2)cc1`, for which the Ratio in [2] came out at 1.38; in data set [5], 1.03. In addition, half-maximal inhibition in data set [6] (IC50) required 9.03 µM. Besides, in data set [9], the Activity entry was “Dose-dependent effect”.

In the case of `O=C(Nc1cccc(OC(F)(F)F)c1)N[C@H]1CC[C@H](Oc2ccc(OC(F)(F)F)cc2)CC1`, the Ratio in data set [2] amounted to 10.7; in [5], 2.87. It took 1.45 µM to reach half-maximal inhibition in data set [6] (IC50). The Activity entry in [9] is “Dose-dependent effect”.

Regarding `N#Cc1cccc(NC(=O)N[C@H]2CC[C@H](Oc3ccc(C(F)(F)F)cc3)CC2)c1`, the Ratio in data set [2] amounted to 7; in [5], 0.96. In addition, the IC50 in [6] amounted to 0.94 µM. Further, in data set [9], the Activity entry is “Dose-dependent effect”.

`O=C(Nc1cccc(OC(F)(F)F)c1)N[C@H]1CC[C@H](Oc2ccc(C(F)(F)F)cc2)CC1`: the fold change (FC) in [1] was determined as 11.9. Further, the Ratio was 13.6 in data set [2] and 5.2 in [5]. The outcome in [3], in [7] and in [8] was Active. The Activity entry in [4] was “Non-Toxic”; in data set [9], “Dose-dependent effect”. This molecule also came in with an IC50 in [6] of 0.92 µM.

Regarding `NC(=O)c1cc(C(F)(F)F)ccc1O[C@H]1CC[C@H](NC(=O)Nc2cccc(OC(F)(F)F)c2)CC1`, the Ratio worked out at 5.13 in data set [2] and 0.88 in data set [5]. For the same molecule, in data set [6], the IC50 was 1.53 µM. Besides, the Activity entry in [9] was “Dose-dependent effect”.

With `N#Cc1ccc(O[C@H]2CC[C@H](NC(=O)Nc3cccc(C(F)(F)F)c3)CC2)cc1`, the Ratio was 3.23 in data set [2] and 0.92 in [5]. This molecule registered an IC50 in data set [6] of 6.06 µM. Further, in [9], the Activity result was “Dose-dependent effect”.

As to `O=C(Nc1cccc(C(F)(F)F)c1)N[C@H]1CC[C@H](Oc2ccc(C(F)(F)F)cc2)CC1`, the fold change (FC) in data set [1] amounted to 4.72. The Ratio was found to be 10.2 in data set [2] and 3.23 in data set [5]. Besides, the outcome in data set [3], in [7] and in data set [8] was Active. Further, the Activity result in [4] was “Non-Toxic”; in [9], “Dose-dependent effect”. Further, it took 0.54 µM to reach half-maximal inhibition in data set [6] (IC50).

Take `NC(=O)c1cc(O[C@H]2CC[C@H](NC(=O)Nc3cccc(OC(F)(F)F)c3)CC2)ccc1C(F)(F)F`: the Ratio in data set [2] worked out at 1.57; in [5], 1.04. Moreover, in data set [6], the IC50 came out at 3.66 µM. Also, in data set [9], the Activity result was “Dose-dependent effect”.

Turning to `N#Cc1cc(C#N)cc(NC(=O)N[C@H]2CC[C@H](Oc3ccc(C(F)(F)F)cc3)CC2)c1`, the Ratio in data set [2] came out at 2.36; in data set [5] it was 1.51. This molecule gave an IC50 in data set [6] of 3.68 µM. Besides, in [9], the Activity result was “Dose-dependent effect”.

With `N#Cc1cc(C(F)(F)F)ccc1O[C@H]1CC[C@H](NC(=O)Nc2cccc(C(F)(F)F)c2)CC1`, the Ratio in data set [2] was determined as 6.3; in data set [5], 1.01. In [6], this molecule gave an IC50 of 1.47 µM. Besides, the Activity result in data set [9] is “Dose-dependent effect”.
